Measured values: ChEMBL document CHEMBL1143198, “Potent, nonpeptide inhibitors of human mast cell tryptase. Synthesis and biological evaluation of novel spirocyclic piperidine amide derivatives” (Bioorg Med Chem Lett, 2008)
Active and inactive are the calls of the source. No cut-off for these calls is given here.

Key:
Trypsin = Trypsin (Homo sapiens, UniProt P07477+P07478+P35030); assay: Inhibition of human trypsin by chromogenic assay; assay type: protein assay
Homo sapiens [1] = organism: Homo sapiens; assay: Ratio of IC50 for human trypsin to IC50 for human tryptase
Method in brief: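 Human lung β-tryptase: 1 nM, H-D-HHT-Ala-Arg-pNA 500 µM, Tris/Hepes/NaCl/PEG buffer, pH 7.4. Human pancreatic trypsin: 1.8 nM, N-α-Z-D-Arg-Gly-Arg-pNA 60 µM, 200 mM NaCl, 50 mM Hepes, 0.5% octyl glucoside, pH 7.4.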

[2] = Inhibition of human lung beta tryptase by chromogenic assay
Plasma = assay: Drug level in sheep plasma; assay type: ADME, cell-free, Ovis aries
Cavia porcellus [3] = assay: Antiinflammatory activity in ovalbumin-sensitized guinea pig asthma model assessed as reduction in total lung resistance at 20 mg/kg, po BID for 3 days relative to control; assay type: functional; design: scale not given: the % may be the effect or the level left
Method in brief: (§1)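 Ovalbumin-sensitized guinea pigs received the benzoate salt orally at 20 mg/kg twice daily for 3 days, then once on Day 4 at 2 h before ovalbumin challenge.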

Cavia porcellus [4] = assay: Antiinflammatory activity in ovalbumin-sensitized guinea pig asthma model assessed as increase in dynamic lung compliance at 20 mg/kg, po BID for 3 days relative to control; assay type: functional; method in brief: as §1
Cavia porcellus [5] = assay: Antiinflammatory activity in ovalbumin-sensitized guinea pig asthma model assessed as reduction in total WBC cell count at 20 mg/kg, po BID for 3 days relative to control; assay type: functional; design: scale not given: the % may be the effect or the level left; method in brief: as §1
[6] = molecular target: Coagulation factor X (Homo sapiens) (UniProt P00742); assay: Inhibition of factor 10a at 50 uM
Sequence of Coagulation factor X (Homo sapiens) (P00742 41-179 limits assumed): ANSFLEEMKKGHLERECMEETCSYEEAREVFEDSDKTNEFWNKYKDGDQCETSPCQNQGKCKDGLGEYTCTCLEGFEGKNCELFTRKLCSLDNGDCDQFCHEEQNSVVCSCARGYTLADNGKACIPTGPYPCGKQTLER
Sequence of Coagulation factor X (Homo sapiens) (P00742 235-488 limits assumed): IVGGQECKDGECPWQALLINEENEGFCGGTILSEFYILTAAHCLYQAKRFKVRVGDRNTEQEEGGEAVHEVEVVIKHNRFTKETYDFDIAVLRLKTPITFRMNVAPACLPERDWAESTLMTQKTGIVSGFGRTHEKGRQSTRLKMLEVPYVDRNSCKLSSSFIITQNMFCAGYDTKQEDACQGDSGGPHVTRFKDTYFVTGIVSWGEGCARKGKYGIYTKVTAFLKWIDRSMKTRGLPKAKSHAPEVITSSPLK

Chymase (Homo sapiens) = Chymase (Homo sapiens) (UniProt P23946); assay: Inhibition of chymase at 50 uM
Sequence of Chymase (Homo sapiens) (P23946 whole entry): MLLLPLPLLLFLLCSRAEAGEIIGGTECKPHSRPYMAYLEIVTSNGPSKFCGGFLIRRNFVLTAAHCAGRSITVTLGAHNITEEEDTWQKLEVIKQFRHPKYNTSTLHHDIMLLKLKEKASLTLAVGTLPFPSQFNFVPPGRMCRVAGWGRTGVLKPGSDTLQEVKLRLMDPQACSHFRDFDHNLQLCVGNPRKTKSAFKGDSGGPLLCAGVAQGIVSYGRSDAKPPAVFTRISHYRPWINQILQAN

[7] = molecular target: Cathepsin G (Homo sapiens) (UniProt P08311); assay: Inhibition of cathepsin G at 50 uM
Sequence of Cathepsin G (Homo sapiens) (P08311 whole entry): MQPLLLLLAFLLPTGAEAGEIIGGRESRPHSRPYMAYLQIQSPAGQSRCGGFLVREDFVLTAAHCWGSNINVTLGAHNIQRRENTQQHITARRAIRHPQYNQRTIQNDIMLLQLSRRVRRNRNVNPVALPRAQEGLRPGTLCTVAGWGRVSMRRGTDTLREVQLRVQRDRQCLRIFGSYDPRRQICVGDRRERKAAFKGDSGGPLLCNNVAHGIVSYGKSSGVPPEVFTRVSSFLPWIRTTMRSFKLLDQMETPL

[8] = molecular target: Prothrombin (Homo sapiens) (UniProt P00734); assay: Inhibition of thrombin at 10 uM
[9] = molecular target: Plasminogen (Homo sapiens) (UniProt P00747); assay: Inhibition of plasmin at 10 uM
[10] = molecular target: Tissue-type plasminogen activator (Homo sapiens) (UniProt P00750); assay: Inhibition of tPA at 10 uM
[11] = molecular target: Coagulation factor VII (Homo sapiens) (UniProt P08709); assay: Inhibition of factor 7a at 10 uM
Sequence of Coagulation factor VII (Homo sapiens) (P08709 61-212 limits assumed): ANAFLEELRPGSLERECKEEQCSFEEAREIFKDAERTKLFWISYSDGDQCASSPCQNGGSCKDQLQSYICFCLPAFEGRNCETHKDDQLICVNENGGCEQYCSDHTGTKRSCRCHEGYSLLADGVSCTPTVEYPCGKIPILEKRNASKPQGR
Sequence of Coagulation factor VII (Homo sapiens) (P08709 213-466 limits assumed): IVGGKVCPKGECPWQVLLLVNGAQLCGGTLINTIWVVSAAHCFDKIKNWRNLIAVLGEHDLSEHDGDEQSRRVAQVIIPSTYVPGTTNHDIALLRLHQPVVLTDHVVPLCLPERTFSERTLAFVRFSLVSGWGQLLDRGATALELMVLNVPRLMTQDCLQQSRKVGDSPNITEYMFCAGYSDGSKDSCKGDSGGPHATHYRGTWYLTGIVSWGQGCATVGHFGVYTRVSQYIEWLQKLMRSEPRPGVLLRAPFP

[12] = molecular target: Plasma kallikrein (Homo sapiens) (UniProt P03952); assay: Inhibition of kallikrein at 10 uM
Sequence of Plasma kallikrein (Homo sapiens) (P03952 20-390 limits assumed): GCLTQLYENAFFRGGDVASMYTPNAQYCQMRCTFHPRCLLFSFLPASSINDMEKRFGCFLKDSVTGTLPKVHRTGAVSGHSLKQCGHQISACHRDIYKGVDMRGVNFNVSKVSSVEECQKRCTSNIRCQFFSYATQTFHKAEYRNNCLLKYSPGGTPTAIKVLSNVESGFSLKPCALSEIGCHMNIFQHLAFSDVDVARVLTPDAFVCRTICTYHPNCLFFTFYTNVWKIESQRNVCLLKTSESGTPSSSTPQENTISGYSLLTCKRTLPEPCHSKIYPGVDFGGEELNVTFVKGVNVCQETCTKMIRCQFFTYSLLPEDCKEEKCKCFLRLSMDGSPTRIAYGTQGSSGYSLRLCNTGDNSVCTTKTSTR
Sequence of Plasma kallikrein (Homo sapiens) (P03952 391-638 limits assumed): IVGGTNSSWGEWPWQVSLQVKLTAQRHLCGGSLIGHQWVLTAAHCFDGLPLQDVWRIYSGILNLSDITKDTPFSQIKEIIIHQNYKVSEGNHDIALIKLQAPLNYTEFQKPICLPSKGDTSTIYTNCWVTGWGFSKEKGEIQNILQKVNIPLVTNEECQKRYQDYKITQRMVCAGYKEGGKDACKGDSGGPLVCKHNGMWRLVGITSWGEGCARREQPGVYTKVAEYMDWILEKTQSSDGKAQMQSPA

[13] = molecular target: Urokinase-type plasminogen activator (Homo sapiens) (UniProt P00749); assay: Inhibition of uPA at 10 uM
[14] = Inhibition of streptokinase at 10 uM
[15] = molecular target: Neutrophil elastase (Homo sapiens) (UniProt P08246); assay: Inhibition of human leukocyte elastase at 10 uM
Sequence of Neutrophil elastase (Homo sapiens) (P08246 whole entry): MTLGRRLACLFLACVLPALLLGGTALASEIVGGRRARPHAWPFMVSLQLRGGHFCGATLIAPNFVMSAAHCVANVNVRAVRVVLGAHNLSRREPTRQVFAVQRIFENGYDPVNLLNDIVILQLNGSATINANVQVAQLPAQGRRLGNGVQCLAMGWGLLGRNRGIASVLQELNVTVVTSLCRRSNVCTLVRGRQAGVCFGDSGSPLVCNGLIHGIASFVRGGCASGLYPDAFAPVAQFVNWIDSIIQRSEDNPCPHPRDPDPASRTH

[16] = Inhibition of chymotrypsin at 10 uM
Ovis aries [17] = assay: Antiinflammatory activity in Ascaris suum-sensitized sheep asthma model assessed as blockade of late-phase airway response at 30 mg/kg, po BID after 8 hrs; assay type: functional, organism-based; design: dose 30 mg/kg
Method in brief: (§2)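 Conscious, antigen-sensitized allergic sheep were dosed by oral gavage with the benzoate salt at 30 mg/kg twice on Day 1, and on Day 2 at 2 h before antigen challenge. Airway resistance (SR_L) was monitored for 8 h after challenge: early phase 0–4 h, late phase 4–8 h. Airway hyper-reactivity to carbachol (PC₄₀₀) was measured at 24 h.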

Ovis aries [18] = assay: Antiinflammatory activity in Ascaris suum-sensitized sheep asthma model assessed as blockade of early-phase airway response at 30 mg/kg, po BID after 8 hrs; assay type: functional, organism-based; design: dose 30 mg/kg; method in brief: as §2
Ovis aries [19] = assay: Antiinflammatory activity in Ascaris suum-sensitized sheep asthma model assessed as increase in airway hyperactivity at 30 mg/kg, po BID after 24 hrs relative to carbachol; assay type: functional, organism-based; design: dose 30 mg/kg; method in brief: as §2
Homo sapiens [20] = organism: Homo sapiens; assay: Inhibition of human recombinant beta tryptase at 50 uM by chromogenic assay; settings: in the assay text read “human lung beta tryptase” for “human recombinant beta tryptase”
Method in brief: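 A405 followed for 15 min at 22 °C after enzyme addition. Percent inhibition at 50 µM compared initial velocities with and without inhibitor.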

[21] = molecular target: Amine oxidase [flavin-containing] A (Homo sapiens, UniProt P21397); assay: Inhibition of monoamine oxidase A
Sequence of Amine oxidase [flavin-containing] A (P21397 whole entry): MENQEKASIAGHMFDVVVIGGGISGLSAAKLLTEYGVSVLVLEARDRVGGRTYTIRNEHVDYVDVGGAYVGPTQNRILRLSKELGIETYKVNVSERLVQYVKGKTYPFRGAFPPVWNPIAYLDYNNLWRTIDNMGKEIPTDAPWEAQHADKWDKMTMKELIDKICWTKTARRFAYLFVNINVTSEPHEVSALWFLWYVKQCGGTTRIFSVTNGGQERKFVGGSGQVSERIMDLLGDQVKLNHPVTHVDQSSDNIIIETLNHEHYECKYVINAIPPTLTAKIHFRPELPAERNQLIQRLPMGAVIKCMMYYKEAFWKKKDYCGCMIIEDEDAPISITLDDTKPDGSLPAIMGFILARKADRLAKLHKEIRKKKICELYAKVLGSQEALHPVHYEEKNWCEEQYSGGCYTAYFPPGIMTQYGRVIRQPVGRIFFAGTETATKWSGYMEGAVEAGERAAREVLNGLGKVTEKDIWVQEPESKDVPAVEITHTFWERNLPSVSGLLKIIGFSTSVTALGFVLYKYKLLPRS

[22] = molecular target: Amine oxidase [flavin-containing] B (Homo sapiens, UniProt P27338); assay: Inhibition of monoamine oxidase B
monoamine oxidase B = assay: Stability in presence of monoamine oxidase B after 30 mins; assay type: ADME; settings: read-out: Stability
Method in brief: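 The compound was tested as an MAO-B substrate, with parent remaining measured at 30 min. Benzylamine was run as a reference substrate.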

[23] = Oral bioavailability in rat; assay type: ADME, organism-based; settings: in vivo
[24] = Cmax in orally dosed rat; assay type: ADME, organism-based; design: route oral; settings: in vivo, po
[25] = Half life in orally dosed rat; assay type: ADME, organism-based; settings: in vivo, po
Rattus norvegicus = assay: Volume of distribution in orally dosed rat; assay type: ADME, organism-based; settings: in vivo, po
[26] = Oral bioavailability in dog; assay type: ADME, organism-based, Canis lupus familiaris; settings: in vivo
[27] = Cmax in orally dosed dog; assay type: ADME, organism-based, Canis lupus familiaris; design: route oral; settings: in vivo, po
[28] = Half life in orally dosed dog; assay type: ADME, organism-based, Canis lupus familiaris; settings: in vivo, po
Canis familiaris = assay: Volume of distribution in orally dosed dog; assay type: ADME, organism-based, Canis lupus familiaris; settings: in vivo, po
[29] = Metabolic stability in human liver microsomes assessed as half life; assay type: ADME, Microsome
[30] = Metabolic stability in human liver microsomes after 60 mins; assay type: ADME, Microsome; settings: read-out: Stability
Cytochrome P450 1A2 = Cytochrome P450 1A2 (Homo sapiens, UniProt P05177); assay: Inhibition of human CYP1A2; assay type: ADME
Sequence of Cytochrome P450 1A2 (P05177 whole entry): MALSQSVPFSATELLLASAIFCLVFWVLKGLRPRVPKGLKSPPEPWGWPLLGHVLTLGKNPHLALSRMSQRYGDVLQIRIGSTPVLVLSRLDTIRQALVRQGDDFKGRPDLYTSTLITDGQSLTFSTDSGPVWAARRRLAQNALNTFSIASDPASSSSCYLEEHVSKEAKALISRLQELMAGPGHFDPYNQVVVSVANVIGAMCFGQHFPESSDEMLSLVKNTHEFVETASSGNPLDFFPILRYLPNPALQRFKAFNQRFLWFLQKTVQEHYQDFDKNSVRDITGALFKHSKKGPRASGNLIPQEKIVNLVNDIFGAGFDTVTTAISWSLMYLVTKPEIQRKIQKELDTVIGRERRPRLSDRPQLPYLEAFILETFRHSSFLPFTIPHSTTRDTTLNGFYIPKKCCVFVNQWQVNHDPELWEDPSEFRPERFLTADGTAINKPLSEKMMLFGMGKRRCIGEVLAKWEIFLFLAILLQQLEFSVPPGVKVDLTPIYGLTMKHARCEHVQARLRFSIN
Method in brief: (§3)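 IC50 for cytochrome P450 isozyme inhibition was measured in isolated human liver microsomes.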

Cytochrome P450 2C9 = Cytochrome P450 2C9 (Homo sapiens, UniProt P11712); assay: Inhibition of human CYP2C9; assay type: ADME; method in brief: as §3
Sequence of Cytochrome P450 2C9 (P11712 whole entry): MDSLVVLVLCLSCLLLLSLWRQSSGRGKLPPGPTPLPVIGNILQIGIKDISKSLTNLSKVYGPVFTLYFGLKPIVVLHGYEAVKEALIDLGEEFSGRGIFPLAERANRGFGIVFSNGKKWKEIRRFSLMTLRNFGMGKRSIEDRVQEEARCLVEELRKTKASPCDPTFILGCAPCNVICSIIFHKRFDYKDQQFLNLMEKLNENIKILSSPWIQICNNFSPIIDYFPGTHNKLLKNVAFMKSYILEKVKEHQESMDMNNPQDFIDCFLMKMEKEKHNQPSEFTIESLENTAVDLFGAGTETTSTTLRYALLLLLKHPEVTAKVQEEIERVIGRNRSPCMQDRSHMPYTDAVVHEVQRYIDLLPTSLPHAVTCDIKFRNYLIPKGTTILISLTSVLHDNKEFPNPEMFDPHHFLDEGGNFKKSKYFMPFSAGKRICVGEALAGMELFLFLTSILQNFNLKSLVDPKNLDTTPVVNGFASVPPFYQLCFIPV

Cytochrome P450 2D6 = Cytochrome P450 2D6 (Homo sapiens, UniProt P10635); assay: Inhibition of human CYP2D6; assay type: ADME; method in brief: as §3
Cytochrome P450 2C19 = Cytochrome P450 2C19 (Homo sapiens, UniProt P33261); assay: Inhibition of human CYP2C19; assay type: ADME; method in brief: as §3
Sequence of Cytochrome P450 2C19 (P33261 whole entry): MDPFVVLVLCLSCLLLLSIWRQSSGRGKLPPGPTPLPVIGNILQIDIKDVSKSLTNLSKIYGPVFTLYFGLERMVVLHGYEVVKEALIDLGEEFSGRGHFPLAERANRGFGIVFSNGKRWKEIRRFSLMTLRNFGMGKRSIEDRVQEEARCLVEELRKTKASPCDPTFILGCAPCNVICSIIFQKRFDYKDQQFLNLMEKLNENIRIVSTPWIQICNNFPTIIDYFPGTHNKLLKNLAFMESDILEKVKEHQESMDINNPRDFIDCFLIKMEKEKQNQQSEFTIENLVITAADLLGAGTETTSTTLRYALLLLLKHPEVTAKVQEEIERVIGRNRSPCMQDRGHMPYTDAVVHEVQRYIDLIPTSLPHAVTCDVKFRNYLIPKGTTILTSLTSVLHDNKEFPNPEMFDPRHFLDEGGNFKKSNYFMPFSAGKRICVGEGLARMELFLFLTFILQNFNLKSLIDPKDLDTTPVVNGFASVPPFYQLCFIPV

Cytochrome P450 3A4 = Cytochrome P450 3A4 (Homo sapiens, UniProt P08684); assay: Inhibition of human CYP3A4; assay type: ADME; method in brief: as §3
Sequence of Cytochrome P450 3A4 (P08684 whole entry): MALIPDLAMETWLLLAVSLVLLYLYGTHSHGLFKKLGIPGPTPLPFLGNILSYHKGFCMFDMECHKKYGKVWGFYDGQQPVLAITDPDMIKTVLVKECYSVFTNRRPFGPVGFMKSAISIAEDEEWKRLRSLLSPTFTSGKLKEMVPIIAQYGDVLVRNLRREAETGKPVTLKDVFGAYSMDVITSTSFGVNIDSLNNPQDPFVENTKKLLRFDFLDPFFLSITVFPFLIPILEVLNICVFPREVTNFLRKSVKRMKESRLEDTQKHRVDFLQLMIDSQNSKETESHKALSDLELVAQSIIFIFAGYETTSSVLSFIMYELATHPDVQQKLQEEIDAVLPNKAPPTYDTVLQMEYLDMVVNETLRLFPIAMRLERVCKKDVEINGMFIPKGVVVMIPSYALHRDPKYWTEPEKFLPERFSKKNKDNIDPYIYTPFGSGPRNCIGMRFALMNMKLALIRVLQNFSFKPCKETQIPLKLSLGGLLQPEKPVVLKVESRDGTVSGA

| Compound | IC50 (Trypsin) [nM] | IC50 [2] [nM] | Ki [2] [nM] | also measured |
| --- | --- | --- | --- | --- |
| NCc1ccc2c(c1)C1(CCN(C(=O)c3ccc(C#Cc4ccccc4)o3)CC1)CO2.O=C(O)c1ccccc1 |  |  |  | concentration (Plasma): 400 nM; Activity (Cavia porcellus [3]): 90%; Activity (Cavia porcellus [4]): 65%; Activity (Cavia porcellus [5]): 20% |
| CC(C)(C)c1ccc(C#Cc2ccc(C(=O)N3CCC4(CC3)COc3ccc(CN)cc34)o2)cc1 | 13000 | 700 |  |  |
| NCc1ccc2c(c1)C1(CCN(C(=O)c3ccc(C#Cc4ccc(O)cc4)o3)CC1)CO2 | 23000 | 3200 |  |  |
| NCc1ccc2c(c1)C1(CCN(C(=O)c3ccc(C#Cc4ccccc4)o3)CC1)CO2 [listing 1 of 2 here] |  |  |  | inhibition [6]: < 30%; inhibition (Chymase (Homo sapiens)): < 30%; inhibition [7]: < 30%; inhibition [8]: < 15%; inhibition [9]: < 15%; inhibition [10]: < 15%; inhibition [11]: < 15%; inhibition [12]: < 15%; inhibition [13]: < 15%; inhibition [14]: < 15%; inhibition [15]: < 15%; inhibition [16]: < 15%; Activity (Ovis aries [17]): Active; Activity (Ovis aries [18]): inactive; Activity (Ovis aries [19]): Active |
| NCc1ccc2c(c1)C1(CCN(C(=O)c3ccc(CCc4ccccc4)o3)CC1)CO2 | 47000 | 82 |  |  |
| NCc1cccc(C2CCN(C(=O)c3ccc(C#Cc4ccccc4)o3)CC2)c1 |  |  | 8.7 |  |
| NCc1cccc(C2CCN(C(=O)c3ccc(C#Cc4ccccc4F)o3)CC2)c1 |  |  | 31 |  |
| NC(=O)c1ccc2c(c1)C1(CCN(C(=O)c3ccc(C#Cc4ccccc4)o3)CC1)CO2 | 39000 |  |  | inhibition (Homo sapiens [20]): 29% |
| NCc1ccc2c(c1)C1(CCN(C(=O)c3ccc(Sc4ccccc4)o3)CC1)CO2 | 9100 | 90 |  |  |
| C/N=C(/N)c1ccc2c(c1)C1(CCN(C(=O)c3ccc(C#Cc4ccccc4)o3)CC1)CO2 | > 50000 | 780 |  |  |
| NCc1ccc2c(c1)C1(CCN(C(=O)c3ccc(C#Cc4ccccc4)o3)CC1)CO2 [listing 2 of 2 here] | 18000 |  |  | Ki (Trypsin): 2500 nM; IC50 [21]: 23000 nM; IC50 [22]: 72000 nM; remaining at 0.5 h (monoamine oxidase B): 95%; bioavailability [23]: 100%; Cmax [24]: 1100 nM; half-life [25]: 7 h; Vd (Rattus norvegicus): 17 L/kg; bioavailability [26]: 65%; Cmax [27]: 900 nM; half-life [28]: 27 h; Vd (Canis familiaris): 16 L/kg; half-life [29]: > 1.67 h; remaining at 1 h [30]: 100%; IC50 (Cytochrome P450 1A2): > 20000 nM; IC50 (Cytochrome P450 2C9): > 20000 nM; IC50 (Cytochrome P450 2D6): > 20000 nM; IC50 (Cytochrome P450 2C19): > 20000 nM; IC50 (Cytochrome P450 3A4): > 20000 nM |

Now from value to molecule, other results behind:

| IC50 (Trypsin) [nM] | IC50 [2] [nM] | Ki [2] [nM] | Compound | also measured |
| --- | --- | --- | --- | --- |
| 1400 | 4.5 |  | N=C(N)c1ccc2c(c1)C1(CCN(C(=O)c3ccc(C#Cc4ccccc4)o3)CC1)CO2 | Ratio IC50 (Homo sapiens [1]): 300 |
|  | 13 | 10 | CC(=O)N1C[C@H](O)C[C@H]1C(=O)NC(CCCNC(=N)N)C(=O)c1nc2ccccc2s1 (some centres not stated) |  |
| 38000 | 5.2 | 3.4 | NCc1ccc2c(c1)C1(CCN(C(=O)c3ccc(C#Cc4ccccc4Cl)o3)CC1)CO2 |  |
| > 50000 | 1.8 | 7.1 | CS(=O)(=O)N1CC2(CCN(C(=O)c3ccc(C#Cc4ccccc4)o3)CC2)c2cc(CN)ccc21 |  |
| 12000 | 4.3 | 3 | NCc1ccc2c(c1)C1(CCN(C(=O)c3ccc(C#Cc4ccccc4F)o3)CC1)CO2 |  |
| > 50000 | 23 |  | NCc1ccc2c(c1)C1(CCN(C(=O)c3ccc(C#Cc4ccccc4)o3)CC1)CN2 |  |
| 7700 | 3.1 |  | NCc1ccc2c(c1)C1(CC2)CCN(C(=O)c2ccc(C#Cc3ccccc3)o2)CC1 |  |
| 6700 | 5.7 | 16 | NCc1ccc2c(c1)C1(CCN(C(=O)c3ccc(C#Cc4ccccc4)o3)CC1)CN2S(=O)(=O)c1ccccc1 |  |
| 13000 | 8.3 |  | Cc1ccc(C#Cc2ccc(C(=O)N3CCC4(CC3)COc3ccc(CN)cc34)o2)cc1 |  |
| > 50000 | 15 |  | CC(=O)N1CC2(CCN(C(=O)c3ccc(C#Cc4ccccc4)o3)CC2)c2cc(CN)ccc21 |  |
| 12000 | 1.2 | 4 | Cc1ccccc1C#Cc1ccc(C(=O)N2CCC3(CC2)COc2ccc(CN)cc23)o1 |  |
| 8600 | 28 |  | NCc1ccc2c(c1)C1(CCN(C(=O)c3ccc(-c4ccccc4)o3)CC1)CO2 |  |
| > 50000 | 59 |  | N/N=C(\N)c1ccc2c(c1)C1(CCN(C(=O)c3ccc(C#Cc4ccccc4)o3)CC1)CO2 |  |
| 5500 | 13 |  | COc1ccccc1C#Cc1ccc(C(=O)N2CCC3(CC2)COc2ccc(CN)cc23)o1 |  |
